Here are results for eight molecules from PMC2745708 (Free radical biology & medicine, 2009).

In one test the target is NOS1 (Rattus norvegicus, UniProt P29476). Nature of the test: 14-C-L-arginine to 14-C-L-citrulline conversion by purified recombinant NOS1. The test is classed as biochemical. A digest of the protocol:
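Purified recombinant rat NOS1 or human NOS2 holoprotein at 5 nM. Incubated 60 min at 37°C with 2.9 μM 14C-L-arginine and 10 μM unlabeled L-arginine in 50 mM HEPES pH 7.5, with 10 μM FAD, 1 mM DTT, 100 μM tetrahydrobiopterin, 200 μM NADPH, and graded test compound, in near-dark. Stopped with HEPES pH 5.5/citrulline/EDTA. 14C-citrulline separated on Dowex 50W-X8, scintillation-counted; percent inhibition calculated.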

The target of the next test is NOS3 (Bos taurus, UniProt P29473). Description: 14-C-L-arginine to 14-C-L-citrulline conversion by purified recombinant NOS3. The test is classed as biochemical, bovine. As to conditions: purified recombinant enzyme. A digest of the protocol: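 Purchased recombinant bovine NOS3, with NOS co-factors and 14C-L-arginine, with or without graded test compound, in near-dark conditions. 14C-L-citrulline formed was separated from 14C-L-arginine on a Dowex 50W-X8 cation-exchange column and counted by scintillation. Activity is given as percent inhibition.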

For another test, the target named is NOS2 (Homo sapiens, UniProt P35228). Description: 14-C-L-arginine to 14-C-L-citrulline conversion by purified recombinant NOS2. Format: biochemical.
The target in another test is NOS2 oxygenase domain (Homo sapiens, UniProt P35228). Nature of the test: CO binding to reduced NOS2 oxygenase domain heme. As to conditions: NOS2 oxygenase domain reduced with dithionite. A digest of the protocol: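 Purified recombinant NOS2 oxygenase domain (about 3 μM final) reduced with dithionite and exposed to CO, with or without test compound. UV/visible spectra recorded, monitoring the ferrous-heme–CO peak at 445 nm.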

Test [1] deals with Raw 264.7 mouse macrophage cell line. Description: NO production by interferon-gamma-activated macrophages. Format: cell-based. The settings on record: 0.5, 2.0 or 8.0 μM for 24 hours with 500 units/ml murine interferon gamma. In short, it runs like this:
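Raw 264.7 cells kept by serial passage in RPMI-1640 with 10% FBS. Activated 24 h with 500 units/ml murine interferon-gamma, with 0, 0.5, 2.0 or 8.0 μM test compound present throughout. Loaded with 10 μM DAF-FM for 30 min, washed, and fluorescence read at 495/515 nm. NO production given as percent of control; SEM from 6 separate experiments.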

Where [2] appears, read: purified recombinant enzyme, 60 min, 37°C.
[3] abbreviates: agent exposed to light for 60 minutes (with light).
The mark [4] stands for this setting: agent not exposed to light (no light).

Chain of NOS2 oxygenase domain (P35228 1-504 limits assumed): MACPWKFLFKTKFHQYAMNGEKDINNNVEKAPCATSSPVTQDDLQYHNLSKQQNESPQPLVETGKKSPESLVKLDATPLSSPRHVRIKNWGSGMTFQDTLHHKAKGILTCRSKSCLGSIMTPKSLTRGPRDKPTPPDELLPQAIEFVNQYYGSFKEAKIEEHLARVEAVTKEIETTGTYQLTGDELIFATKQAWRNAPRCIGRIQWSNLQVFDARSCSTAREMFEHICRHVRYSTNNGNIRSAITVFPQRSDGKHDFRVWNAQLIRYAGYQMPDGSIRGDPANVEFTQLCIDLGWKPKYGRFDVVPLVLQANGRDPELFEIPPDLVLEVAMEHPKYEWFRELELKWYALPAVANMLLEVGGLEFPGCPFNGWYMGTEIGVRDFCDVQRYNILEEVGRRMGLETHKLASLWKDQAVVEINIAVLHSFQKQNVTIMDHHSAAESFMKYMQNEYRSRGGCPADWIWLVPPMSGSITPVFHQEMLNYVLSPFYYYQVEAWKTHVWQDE

`C/C1=C2/[N-][C@H]([C@H](CC(N)=O)[C@@]2(C)CCC(=O)NC[C@@H](C)O)[C@]2(C)N=C(/C(C)=C3N=C(/C=C4N=C1[C@@H](CCC(N)=O)C\4(C)C)[C@@H](CCC(N)=O)[C@]\3(C)CC(N)=O)[C@@H](CCC(N)=O)[C@]2(C)CC(N)=O.[Co+3]` [Cobinamide]: the “Estimated ED50 NOS1” value at NOS1 (setting [2]) is 15.0 µM. The “Estimated ED50 NOS3” value at NOS3 is 43.0 µM. Further, the “Estimated ED50 NOS2” value at NOS2 (setting [2]) is 50.0 µM.
As for `C/C1=C2/[N-]C([C@H](CC(N)=O)[C@@]2(C)CCC(=O)NCC(C)O)[C@]2(C)N=C(/C(C)=C3N=C(/C=C4N=C1[C@@H](CCC(N)=O)C\4(C)C)[C@@H](CCC(N)=O)[C@]\3(C)CC(N)=O)[C@@H](CCC(N)=O)[C@]2(C)CC(N)=O.[C-]#N.[C-]#N.[Co]` (stereo partly drawn) [Dicyanocobinamide], at NOS1 (setting [2]), the “Estimated ED50 NOS1” value is 0.23 µM. For the same molecule, the “Estimated ED50 NOS3” value on NOS3 was 0.33 µM. Moreover, the “Estimated ED50 NOS2” value on NOS2 (setting [2]) was 2.29 µM. Further, the “Effect on CO-induced spectral changes (ferrous-CO adduct formation)” value on NOS2 oxygenase domain is recorded as “markedly diminished”. In addition, in test [1], the “NO production by cells” value was “dose-dependent inhibition”.
For `C/C1=C2/[N-][C@H]([C@H](CC(N)=O)[C@@]2(C)CCC(=O)NC[C@H](C)OP(=O)([O-])O[C@H]2[C@@H](O)[C@@H](n3cnc4cc(C)c(C)cc43)O[C@@H]2CO)[C@]2(C)N=C(/C(C)=C3N=C(/C=C4N=C1[C@@H](CCC(N)=O)C\4(C)C)[C@@H](CCC(N)=O)[C@]\3(C)CC(N)=O)[C@@H](CCC(N)=O)[C@]2(C)CC(N)=O.[CH3-].[Co+3]` [Methylcobalamin], the “Estimated ED50 NOS1” value at NOS1 (setting [3]) is 5.9 µM; on NOS1 (setting [4]), 576.0 µM. For the same molecule, the “Estimated ED50 NOS2” value at NOS2 (setting [3]) is 63.0 µM; on NOS2 (setting [4]), 231.0 µM.
Turning to `C/C1=C2/[N-][C@H]([C@H](CC(N)=O)[C@@]2(C)CCC(=O)NC[C@@H](C)OP(=O)([O-])O[C@H]2[C@@H](O)[C@@H](n3cnc4cc(C)c(C)cc43)O[C@@H]2CO)[C@]2(C)N=C(/C(C)=C3N=C(/C=C4N=C1[C@@H](CCC(N)=O)C\4(C)C)[C@@H](CCC(N)=O)[C@]\3(C)CC(N)=O)[C@@H](CCC(N)=O)[C@]2(C)CC(N)=O.[Co+3].[OH-]` [Hydroxocobalamin], the “Estimated ED50 NOS1” value at NOS1 (setting [2]) is 5.7 µM. Moreover, the “Estimated ED50 NOS3” value at NOS3 is 9.1 µM. The “Estimated ED50 NOS2” value at NOS2 (setting [2]) is 21.1 µM.
Consider `C/C1=C2/[N-][C@H]([C@H](CC(N)=O)[C@@]2(C)CCC(=O)NC[C@@H](C)OP(=O)([O-])O[C@H]2[C@@H](O)[C@@H](n3cnc4cc(C)c(C)cc43)O[C@@H]2CO)[C@]2(C)N=C(/C(C)=C3N=C(/C=C4N=C1[C@@H](CCC(N)=O)C\4(C)C)[C@@H](CCC(N)=O)[C@]\3(C)CC(N)=O)[C@@H](CCC(N)=O)[C@]2(C)CC(N)=O.[CH2-][C@H]1O[C@@H](n2cnc3c(N)ncnc32)[C@H](O)[C@@H]1O.[Co]` [Adenosylcobalamin], for which the results for the “Estimated ED50 NOS1” value at NOS1 (setting [3]) and at NOS1 (setting [4]) were 6.4 µM and 498.0 µM, respectively. Further, the “Estimated ED50 NOS2” value on NOS2 (setting [3]) is 60.0 µM; on NOS2 (setting [4]) it was 2148.0 µM.
Regarding `C/C1=C2N=C(/C=C3N=C(/C(C)=C4\[N-]C(C(CC(N)=O)C4(C)CCC(=O)NCC(C)OP(=O)([O-])OC4C(CO)OC(n5cnc6cc(C)c(C)cc65)C4O)C4(C)N=C1C(CCC(N)=O)C4(C)CC(N)=O)C(CCC(N)=O)C\3(C)C)C(CCC(N)=O)C/2(C)CC(N)=O.NC(CCC(=O)NC(C[S-])C(=O)NCC(=O)O)C(=O)O.[Co+3]` (stereo not drawn) [Glutathionylcobalamin], at NOS1 (setting [2]), the “Estimated ED50 NOS1” value is 9.6 µM. Also, the “Estimated ED50 NOS3” value on NOS3 is 41.0 µM. The “Estimated ED50 NOS2” value at NOS2 (setting [2]) is 29.0 µM.
With Cyanocobalamin, on NOS1 (setting [2]), the “Estimated ED50 NOS1” value was 72.0 µM. In addition, the “Estimated ED50 NOS3” value on NOS3 is 519.0 µM. The “Estimated ED50 NOS2” value at NOS2 (setting [2]) is 1620.0 µM.
Turning to `CC1(C)N([O])C(c2ccc(C(=O)[O-])cc2)=[N+]([O-])C1(C)C.[K+]` [Carboxy-PTIO, 2-(4-Carboxyphenyl)-4,4,5,5-tetramethylimidazoline-1-oxyl-3-oxide (potassium salt)], the “Estimated ED50 NOS1” value at NOS1 (setting [2]) is 1360.0 µM. Also, the “Estimated ED50 NOS2” value on NOS2 (setting [2]) was 1359.0 µM.
